In brackets after ≈: the same amount, converted by molar mass. Activity calls are given as the source filed them. The rule behind the calls is not given here.
Tests used:
[1] = tested on: Human rhinovirus sp.; assay: Mean of MIC's was determined for the five types of virus like HRV-2, HRV-1A,HRV-22,HRV-41 and HRV-50; type: functional
Summary of the method: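 MIC measured by plaque reduction against HRV-2 first. The value is the mean of the MICs across these five serotypes.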

[2] = tested on: rhinovirus A2; assay: Antiviral activity determined by ability to inhibit the HRV-2( human rhinovirus type -2) virus by plaque reduction assay in vitro; type: functional; details: Rhinovirus A
Summary of the method: (§1)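 Plaque reduction assay against human rhinovirus type 2 (HRV-2), following an earlier reported method. The value is the MIC, the minimum inhibitory concentration.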

[3] = tested on: rhinovirus A2; assay: Antirhinovirus activity was assessed and the maximum testable concentration that causes no apparent effects on the cell monolayers was determined against HRV-2 virus in vitro.; type: functional, human rhinovirus type 2
[4] = tested on: human rhinovirus (15-serotype panel); assay: Antirhinovirus activity was determined by the ability to inhibit the growth of 80% of a panel of 15 human rhinovirus serotypes
[5] = tested on: rhinovirus B6; assay: Tested for antirhinoviral activity against the rhinovirus serotype 6; type: functional; details: Rhinovirus B
Summary of the method: (§2)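 Selected compounds were tested across a 15-serotype rhinovirus panel: the five secondary serotypes plus 10 more. An MIC was recorded for each serotype. MIC80, the concentration inhibiting 80% of serotypes tested, was also derived from this panel.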

[6] = tested on: rhinovirus A1B; assay: Tested for antirhinoviral activity against the rhinovirus serotype 1B; type: functional, human rhinovirus type 1b; details: Rhinovirus A; summary of the method: as §2
[7] = Partition coefficient (logP); type: physicochemical; details: octanol/water
[8] = tested on: rhinovirus B86; assay: Tested for antirhinoviral activity against the rhinovirus serotype 86; type: functional; details: Rhinovirus B; summary of the method: as §2
[9] = tested on: rhinovirus A15; assay: Tested for antirhinoviral activity against the rhinovirus serotype 15; type: functional; details: Rhinovirus A; summary of the method: as §2
[10] = tested on: rhinovirus A89; assay: Tested for antirhinoviral activity against the rhinovirus serotype 89; type: functional, human rhinovirus type 89; details: Rhinovirus A; summary of the method: as §2
[11] = tested on: rhinovirus A50; assay: Tested for antirhinoviral activity against the rhinovirus serotype 50; type: functional; details: Rhinovirus A; summary of the method: as §2
[12] = tested on: rhinovirus A25; assay: Tested for antirhinoviral activity against the rhinovirus serotype 25; type: functional; details: Rhinovirus A; summary of the method: as §2
[13] = tested on: rhinovirus B14; assay: Tested for antirhinoviral activity against the rhinovirus serotype 14; type: functional, human rhinovirus type 14; details: Rhinovirus B; summary of the method: as §2
[14] = tested on: rhinovirus A2; assay: Tested for antirhinoviral activity against the rhinovirus serotype 2; type: functional, human rhinovirus type 2; details: Rhinovirus A; summary of the method: as §2
[15] = tested on: rhinovirus A21; assay: Tested for antirhinoviral activity against the rhinovirus serotype 21; type: functional; details: Rhinovirus A; summary of the method: as §2
[16] = tested on: rhinovirus A67; assay: Tested for antirhinoviral activity against the rhinovirus serotype 67; type: functional; details: Rhinovirus A; summary of the method: as §2
[17] = tested on: Human rhinovirus 1A; assay: Tested for antirhinoviral activity against the rhinovirus serotype 1A; type: functional; summary of the method: as §2
[18] = tested on: rhinovirus A22; assay: Tested for antirhinoviral activity against the rhinovirus serotype 22; type: functional; details: Rhinovirus A; summary of the method: as §2
[19] = tested on: rhinovirus A41; assay: Tested for antirhinoviral activity against the rhinovirus serotype 41; type: functional; details: Rhinovirus A; summary of the method: as §2
[20] = tested on: rhinovirus A30; assay: Tested for antirhinoviral activity against the rhinovirus serotype 30; type: functional; details: Rhinovirus A; summary of the method: as §2
[21] = tested on: rhinovirus A1B; assay: Tested for antirhinoviral activity against the rhinovirus serotype 1B; IA is inactive; type: functional, organism-based; details: human rhinovirus type 1b; summary of the method: as §2
[22] = tested on: rhinovirus A25; assay: Tested for antirhinoviral activity against the rhinovirus serotype 25; IA is inactive; type: functional, organism-based; summary of the method: as §2
[23] = tested on: rhinovirus A2; assay: Antirhinovirus activity was determined by the ability to inhibit the HRV-2( human rhinovirus type -2) virus by plaque reduction assay in vitro; IA is inactive; type: functional, organism-based; summary of the method: as §1

| SMILES | MIC [1] [µM] | MIC [2] [µM] | MIC80 [4] [µM] | MIC [5] [µM] | MIC [6] [µM] | logP [7] | MIC [8] [µM] | MIC [9] [µM] | MIC [10] [µM] | MIC [11] [µM] | MIC [12] [µM] | MIC [13] [µM] | MIC [14] [µM] | MIC [15] [µM] | MIC [16] [µM] | MIC [17] [µM] | MIC [18] [µM] | MIC [19] [µM] | MIC [20] [µM] | MTL [3] [µM] | further results |
| --- | --- | --- | --- | --- | --- | --- | --- | --- | --- | --- | --- | --- | --- | --- | --- | --- | --- | --- | --- | --- | --- |
| Cc1cc(CCCCCOc2ccc(C3=NCCO3)cc2C(C)C)on1 | > 50 | 0.2 (≈ 0.0713 µg/mL) | – | – | – | – | – | – | – | – | – | – | – | – | – | – | – | – | – | 2.2 | – |
| CCC(=O)Nc1cc(C2=NCCO2)ccc1OCCCCCc1cc(C)no1 | – | 7.3 (≈ 2.81 µg/mL) | – | – | – | – | – | – | – | – | – | – | – | – | – | – | – | – | – | 16 | – |
| Cc1cc(CCCCCOc2ccc(C3=NCCO3)cc2N(C)C)on1 | > 17 | 0.2 (≈ 0.0715 µg/mL) | – | – | – | – | – | – | – | – | – | – | – | – | – | – | – | – | – | 17 | – |
| Cc1cc(CCCCCOc2ccc(C3=NCCO3)cc2)on1 | 5.2 (≈ 1.63 µg/mL) | 1.1 (≈ 0.346 µg/mL) | 7 (≈ 2.2 µg/mL) | 0.06 (≈ 0.0189 µg/mL) | – | – | 0.2 (≈ 0.0629 µg/mL) | 1.5 (≈ 0.472 µg/mL) | 0.4 (≈ 0.126 µg/mL) | 1.5 (≈ 0.472 µg/mL) | – | 0.7 (≈ 0.22 µg/mL) | 1.1 (≈ 0.346 µg/mL) | 1.2 (≈ 0.377 µg/mL) | 2.4 (≈ 0.755 µg/mL) | 7 (≈ 2.2 µg/mL) | 0.9 (≈ 0.283 µg/mL) | 15 (≈ 4.72 µg/mL) | 0.3 (≈ 0.0943 µg/mL) | 9.9 | MIC [21]: inactive; MIC [22]: inactive |
| Cc1cc(CCCCCOc2ccc(C3=NCCO3)cc2N)on1 | 7 (≈ 2.31 µg/mL) | 0.91 (≈ 0.3 µg/mL) | – | – | – | 2.83 | – | – | – | – | – | – | – | – | – | – | – | – | – | 19 | – |
| Cc1cc(CCCCCOc2ccc(C3=NCCO3)cc2C=O)on1 | > 2.3 | 1.4 (≈ 0.479 µg/mL) | – | – | – | – | – | – | – | – | – | – | – | – | – | – | – | – | – | 2.3 | – |
| Cc1cc(CCCCCOc2ccc(C3=NCCO3)cc2C(C)(C)C)on1 | – | – | – | – | – | – | – | – | – | – | – | – | – | – | – | – | – | – | – | 8.4 | MIC [23]: inactive |
| COc1cc(C2=NCCO2)ccc1OCCCCCc1cc(C)no1 | 4.5 (≈ 1.55 µg/mL) | 0.3 (≈ 0.103 µg/mL) | 1.9 (≈ 0.654 µg/mL) | 1 (≈ 0.344 µg/mL) | 1.8 (≈ 0.62 µg/mL) | 3.44 | 1.9 (≈ 0.654 µg/mL) | 0.6 (≈ 0.207 µg/mL) | 0.7 (≈ 0.241 µg/mL) | 0.4 (≈ 0.138 µg/mL) | – | 1.7 (≈ 0.585 µg/mL) | 0.3 (≈ 0.103 µg/mL) | 0.2 (≈ 0.0689 µg/mL) | 1 (≈ 0.344 µg/mL) | 6.7 (≈ 2.31 µg/mL) | 0.8 (≈ 0.276 µg/mL) | 14 (≈ 4.82 µg/mL) | 0.2 (≈ 0.0689 µg/mL) | 37 | IA [22]: inactive |

More lines, main results first:

| MIC [1] [µM] | MIC [2] [µM] | MIC80 [4] [µM] | MIC [5] [µM] | MIC [6] [µM] | logP [7] | MIC [8] [µM] | MIC [9] [µM] | MIC [10] [µM] | MIC [11] [µM] | MIC [12] [µM] | MIC [13] [µM] | MIC [14] [µM] | MIC [15] [µM] | MIC [16] [µM] | MIC [17] [µM] | MIC [18] [µM] | MIC [19] [µM] | MIC [20] [µM] | SMILES | MTL [3] [µM] | further results |
| --- | --- | --- | --- | --- | --- | --- | --- | --- | --- | --- | --- | --- | --- | --- | --- | --- | --- | --- | --- | --- | --- |
| 2.3 (≈ 0.867 µg/mL) | 0.1 (≈ 0.0377 µg/mL) | 2.8 (≈ 1.06 µg/mL) | – | – | – | – | – | – | – | – | – | – | – | – | – | – | – | – | Cc1cc(CCCCCCCOc2ccc(C3=NCCO3)cc2Cl)on1 | 17 | – |
| 1.8 (≈ 0.616 µg/mL) | 0.06 (≈ 0.0205 µg/mL) | 2 (≈ 0.685 µg/mL) | 3.2 (≈ 1.1 µg/mL) | 0.09 (≈ 0.0308 µg/mL) | 4.71 | 1.9 (≈ 0.651 µg/mL) | 0.4 (≈ 0.137 µg/mL) | 0.07 (≈ 0.024 µg/mL) | 0.1 (≈ 0.0342 µg/mL) | 4 (≈ 1.37 µg/mL) | 1.1 (≈ 0.377 µg/mL) | 0.06 (≈ 0.0205 µg/mL) | 0.04 (≈ 0.0137 µg/mL) | 0.3 (≈ 0.103 µg/mL) | 2 (≈ 0.685 µg/mL) | 0.1 (≈ 0.0342 µg/mL) | 6.7 (≈ 2.29 µg/mL) | 0.1 (≈ 0.0342 µg/mL) | CCc1cc(C2=NCCO2)ccc1OCCCCCc1cc(C)no1 | 9.1 | – |
| 1.1 (≈ 0.392 µg/mL) | 0.1 (≈ 0.0356 µg/mL) | 5.1 (≈ 1.82 µg/mL) | 5.1 (≈ 1.82 µg/mL) | 0.3 (≈ 0.107 µg/mL) | 3.28 | 6.5 (≈ 2.32 µg/mL) | 0.4 (≈ 0.143 µg/mL) | 2 (≈ 0.713 µg/mL) | 0.2 (≈ 0.0713 µg/mL) | 2.2 (≈ 0.784 µg/mL) | 7.3 (≈ 2.6 µg/mL) | 0.1 (≈ 0.0356 µg/mL) | 5.3 (≈ 1.89 µg/mL) | 0.6 (≈ 0.214 µg/mL) | 2.2 (≈ 0.784 µg/mL) | 0.1 (≈ 0.0356 µg/mL) | 2.9 (≈ 1.03 µg/mL) | 0.3 (≈ 0.107 µg/mL) | CC(=O)c1cc(C2=NCCO2)ccc1OCCCCCc1cc(C)no1 | 6.5 | – |
| 1 (≈ 0.349 µg/mL) | 0.06 (≈ 0.0209 µg/mL) | 1 (≈ 0.349 µg/mL) | 0.6 (≈ 0.209 µg/mL) | 0.2 (≈ 0.0698 µg/mL) | – | 0.9 (≈ 0.314 µg/mL) | 0.2 (≈ 0.0698 µg/mL) | 0.03 (≈ 0.0105 µg/mL) | 0.2 (≈ 0.0698 µg/mL) | 2.4 (≈ 0.837 µg/mL) | 2.4 (≈ 0.837 µg/mL) | 0.06 (≈ 0.0209 µg/mL) | 0.07 (≈ 0.0244 µg/mL) | 0.23 (≈ 0.0802 µg/mL) | 1 (≈ 0.349 µg/mL) | 0.1 (≈ 0.0349 µg/mL) | 3.5 (≈ 1.22 µg/mL) | 0.07 (≈ 0.0244 µg/mL) | Cc1cc(CCCCCOc2ccc(C3=NCCO3)cc2Cl)on1 | 8.9 | – |
| 0.4 (≈ 0.153 µg/mL) | 0.03 (≈ 0.0115 µg/mL) | 1.1 (≈ 0.421 µg/mL) | 1.8 (≈ 0.688 µg/mL) | 0.04 (≈ 0.0153 µg/mL) | 4.38 | 0.03 (≈ 0.0115 µg/mL) | 0.2 (≈ 0.0765 µg/mL) | 0.2 (≈ 0.0765 µg/mL) | 1.1 (≈ 0.421 µg/mL) | 0.2 (≈ 0.0765 µg/mL) | 3 (≈ 1.15 µg/mL) | 0.03 (≈ 0.0115 µg/mL) | 0.03 (≈ 0.0115 µg/mL) | 0.2 (≈ 0.0765 µg/mL) | 0.4 (≈ 0.153 µg/mL) | 0.07 (≈ 0.0268 µg/mL) | 0.2 (≈ 0.0765 µg/mL) | 0.3 (≈ 0.115 µg/mL) | Cc1cc(CCCCCOc2ccc(C3=NCCO3)cc2C(F)(F)F)on1 | 3.4 | – |
